Experimental data taken from ChEMBL document CHEMBL3734686, “Synthesis, Photophysical Properties, and Biological Evaluation of trans-Bisthioglycosylated Tetrakis(fluorophenyl)chlorin for Photodynamic Therapy” (J Med Chem, 2015).

Legend:
[1] = tested on: Liver; test: Drug uptake in BALB/c mouse liver implanted with mouse 4T1 cells assessed per gram of tissue at 0.18 mg/kg, ip after 24 hrs by HPLC-based fluorescence analysis; type: ADME, organism-based; conditions: in vivo
In short: (§1)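 Female BALB/c mice bearing 4T1 thigh tumours received an i.p. dose in ethanol/PEG400/H2O (2/3/5) with 0.1% DMSO, or in saline, and were kept dark until killed. Tissues were weighed (100 mg), homogenised in CH3OH/DMSO/H2O (32/8/1) and centrifuged twice at 2300×g at 4°C. Supernatants were analysed by HPLC with fluorescence detection (λex 404/λem 654 nm or λex 400/λem 666 nm). n = 3 per time point.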

[2] = Drug uptake in BALB/c mouse small intestine implanted with mouse 4T1 cells assessed per gram of tissue at 0.18 mg/kg, ip after 48 hrs by HPLC-based fluorescence analysis; type: ADME, organism-based; conditions: in vivo
In short: (§2)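 Female BALB/c mice with 4T1 cells (1 × 10^6 in HBSS) implanted in left rear thigh; single i.p. dose, 7 in ethanol/PEG400/H2O (2/3/5) with 0.1% DMSO, mono-L-aspartyl chlorin e6 in saline; kept dark until sacrifice. Tissues washed, frozen, homogenized in CH3OH/DMSO/H2O (32/8/1), centrifuged 2300×g; supernatant analysed by HPLC with fluorescence detection; three animals per time point.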

[3] = tested on: U-251; test: Photocytotoxicity against human U251 cells assessed as cell survival preincubated for 24 hrs followed by irradiation at 16 J/cm2 measured at 24 hrs by WST-8 assay; type: functional, cell-based; conditions: U-251, light or radiation study
In short: (§3)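 Cells (5 × 10^3/well) in DMEM with 10% FCS, 24 h at 37°C, 5% CO2; photosensitizer 1–50000 nM (1% DMSO final) for 24 h, washed, fresh medium. Irradiated with 100-W halogen lamp through λ>500 nm or λ>600 nm cutoff filter to 16 J·cm−2; WST-8 absorbance at 450 nm 24 h later, survival normalized to no-drug wells.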

[4] = tested on: T98G; test: Photocytotoxicity against human T98G cells assessed as cell survival preincubated for 24 hrs followed by irradiation at 16 J/cm2 measured at 24 hrs by WST-8 assay; type: functional, cell-based; conditions: light or radiation study; in short: as §3
[5] = tested on: Liver; test: Drug uptake in BALB/c mouse liver implanted with mouse 4T1 cells assessed per gram of tissue at 0.18 mg/kg, ip after 72 hrs by HPLC-based fluorescence analysis; type: ADME, organism-based; conditions: in vivo; in short: as §1
[6] = tested on: 4T1; test: Drug uptake in mouse 4T1 cells implanted in BALB/c mouse assessed per gram of tissue at 0.18 mg/kg, ip after 24 hrs by HPLC-based fluorescence analysis; type: ADME, organism-based; conditions: in vivo; in short: as §2
[7] = Drug uptake in BALB/c mouse large intestine implanted with mouse 4T1 cells assessed per gram of tissue at 0.18 mg/kg, ip after 6 hrs by HPLC-based fluorescence analysis; type: ADME, organism-based; conditions: in vivo; in short: as §1
[8] = Drug uptake in BALB/c mouse large intestine implanted with mouse 4T1 cells assessed per gram of tissue at 0.18 mg/kg, ip after 12 hrs by HPLC-based fluorescence analysis; type: ADME, organism-based; conditions: in vivo; in short: as §1

Drug uptake [1]: 60 ng
Drug uptake [2]: 9.5 ng/g
Drug uptake [5]: 14 ng
Drug uptake [6]: 3 ng
Drug uptake [7]: 80 ng
Drug uptake [8]: 41 ng
SMILES: CN1CC2C3=N/C(=C(/c4c(F)c(F)c(S[C@@H]5O[C@H](CO)[C@@H](O)[C@H](O)[C@H]5O)c(F)c4F)C4=N/C(=C(/c5c(F)c(F)c(F)c(F)c5F)c5ccc([nH]5)/C(c5c(F)c(F)c(S[C@@H]6O[C@H](CO)[C@@H](O)[C@H](O)[C@H]6O)c(F)c5F)=C5/C=CC(=N5)C3c3c(F)c(F)c(F)c(F)c3F)C=C4)C2C1 (stereo partly drawn)
EC50 [3]: 500 pM
EC50 [4]: 500 pM
